In paper PMC3665005 (Gene therapy, 2012):

System: luciferase expression in liver
Test: HD-stimulated expression after tail vein dosing, luciferase in liver by BLI
Format: in vivo, mice
Conditions: HD-stimulation, 5 min delay, 1 μg pGL3, 0.8 nmol peptide
Outline: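 Albino ICR mice (three per group) received polyplex (1 μg pGL3, 0.8 nmol PEGylated peptide) in 50 μl HBM (5 mM Hepes, 0.27 M mannitol, pH 7.4) by tail vein. Saline at 9 wt/vol% body weight (1.8-2.25 ml) was given by tail vein over 5 sec. At 24 hrs, liver BLI under 3% isofluorane, 5 min after i.p. D-luciferin (2.4 mg). Mean and standard deviation reported.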

Substance	fold lower gene transfer relative to peptide 4 polyplexes	gene transfer compared with peptide 1 polyplexes (in words)
(Acr-DLys4)3-Acr-DLys-Cys-PEG [4D]	5 fold	–
(Acr-DLys)3-Acr-DLys-Cys-PEG [1D]	–	equivalent
